Assay results published in publication PMC4787808 (Nucleic Acids Research, 2015).
Entries after “also recorded” stand apart in the source; their conditions may differ.

What was measured:
[1] = tested on: intracellular L. donovani amastigotes; experiment: Inhibition of L. donovani amastigotes in infected THP-1 macrophages; assay type: cell-based, Leishmania donovani; settings: 1 μM, positive control
Summary of the method: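 THP-1 cells were differentiated with 25 ng/ml PMA for 24 h at 37°C, then infected with stationary-phase luciferase-expressing L. donovani promastigotes (5:1 parasite:macrophage) for 24 h and washed free of external parasites. Infected macrophages were trypsinised, checked by Giemsa stain and plated in triplicate (5 × 10^5 cells/ml). Compounds in medium with 1% DMSO were added for 48 h; lysates were read by Bright-Glo luminescence. Medium ± DMSO served as 0% inhibition; amphotericin B 1 μM was the positive control on each plate.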

[2] = tested on: auditory outer hair cells (organ of Corti explants); experiment: Toxicity assay in cochlear explants; assay type: cell-based, CBA/J mice
Summary of the method: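 Organ of Corti explants from postnatal day 2–3 CBA/J mice were kept in serum-free medium with supplement, BSA, glutamine and glucose, and pre-incubated about 48 h. They were then exposed to drug for 72 h, fixed in 4% PFA, permeabilised and stained with rhodamine phalloidin. Hair cells were counted apex to base under 50x oil and compared with a cytocochleogram database. Loss was reported as percent averaged over the whole explant length.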

[3] = tested on: L. tarentolae S30 translation (leishmanial ribosomes); experiment: Cell-free inhibition of translation, L. tarentolae LEXSY system; assay type: biochemical, Leishmania tarentolae; settings: relative to PAR
Summary of the method: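 Leishmania tarentolae cell-free LEXSY translation system driven by a pLEXSY-in-vitro2 vector encoding EGFP. Reactions with varied aminoglycoside concentrations ran 120 min at 26°C, and GFP fluorescence was read directly (ex 488, em 507 nm). Each curve used at least six concentrations. IC50 values came from concentration-response fits of at least three independent repeats.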

Leishmania = settings: cited from earlier work

In the case of C[C@@H]1[C@H](O)[C@@H](C)/C=C/C=C/C=C/C=C/C=C/C=C/C=C/[C@H](O[C@@H]2O[C@H](C)[C@@H](O)[C@H](N)[C@@H]2O)C[C@@H]2O[C@](O)(C[C@@H](O)C[C@@H](O)[C@H](O)CC[C@@H](O)C[C@@H](O)CC(=O)O[C@H]1C)C[C@H](O)[C@H]2C(=O)O [Amphotericin B], the “decrease in intracellular amastigotes” value [1] is reported as over 90%.
With CN[C@@H]1[C@@H](O)[C@@H](O[C@@H]2[C@@H](O)[C@H](O[C@H]3O[C@H]([C@@H](C)O)[C@@H](O)[C@H](O)[C@H]3N)[C@@H](N)C[C@H]2N)OC[C@]1(C)O [G418, Geneticin] the “toxicity to auditory outer hair cells along entire length of explant (in words)” value ([2]; murine explants, 72 h) was “high toxicity” and the “times more potent in inhibiting leishmanial ribosomal translation than PAR” value [3] was 20 times.
For CNC(C)C1CCC(N)C(OC2C(N)CC(N)C(OC3OCC(C)(O)C(NC)C3O)C2O)O1 (centres unmarked) [Gentamicin], the “anti-leishmanial activity (in words)” value (Leishmania) is given as “lack an anti-leishmanial activity”.
In the case of NC[C@@H]1O[C@H](O[C@H]2[C@@H](O)[C@H](O[C@@H]3[C@@H](O)[C@H](N)C[C@H](N)[C@H]3O[C@H]3O[C@H](CO)[C@@H](O)[C@H](O)[C@H]3N)O[C@@H]2CO)[C@H](N)[C@@H](O)[C@@H]1O [PAR, Paromomycin], the “outer hair cell pathology, basal turn of explant” value (from here on “outer hair cell pathology”) ([2]; 10 μM, 72 h) is reported as “intact”, the “outer hair cell pathology” value ([2]; 22 μM, 72 h) is reported as “significant loss of OHC; also recorded: partial destruction of outer hair cells” and the “outer hair cell pathology” value ([2]; 33 μM, 72 h) is reported as “complete destruction; also recorded: complete elimination of basal-turn outer hair cells”. The “IC Coch50 (outer hair cell loss in cochlear explants)” value ([2]; murine explants, 72 h exposure) was 30 µM.
